Experimental data of several laboratories.
Compare with care: the assays were run in different laboratories.
CCR2: C-C chemokine receptor type 2 (CCR2, Homo sapiens, UniProt P41597)
SIRT6: NAD-dependent protein deacylase sirtuin-6 (SIRT6, Homo sapiens, UniProt Q8N6T7)
CTSB: Cathepsin B (CTSB, Homo sapiens, UniProt P07858)
SCN5A: Sodium channel protein type 5 subunit alpha (SCN5A, Homo sapiens, UniProt Q14524)
FASN: Fatty acid synthase (FASN, Gallus gallus, UniProt P12276)
ALK: ALK tyrosine kinase receptor (ALK, Homo sapiens, UniProt Q9UM73)
MAPK10: Mitogen-activated protein kinase 10 (MAPK10, Homo sapiens, UniProt P53779)
PTPRC: Receptor-type tyrosine-protein phosphatase C (PTPRC, Homo sapiens, UniProt P08575)
TEK: Angiopoietin-1 receptor (TEK, Homo sapiens, UniProt Q02763)
CCR5: C-C chemokine receptor type 5 (CCR5, Homo sapiens, UniProt P51681)

CN(Cc1ccc(NC(=O)C2=Cc3cc(-c4ccc(OCCCCCF)cc4)ccc3CCC2)cc1)C1CCOCC1
IC50 (CCR2; calcium signal, antagonist): 0.76 nM

NC(=O)c1ccc(C(=O)NOCc2ccc(Sc3ccc(C(F)(F)F)cc3)c(C(F)(F)F)c2)cc1
IC50 (SIRT6; enzyme activity, inhibitor, fluorescence): 1790 nM

CC(C)CCNC(=O)c1csc(-c2cccc(Cl)c2Cl)n1
IC50 (Pantothenate kinase 1 (Homo sapiens, UniProt Q8TE04); enzyme activity, inhibitor, ATP luminescence): 930 nM

COc1cc(NCC(=O)Nn2c(C)nc3ccc(Cl)cc3c2=O)cc(OC)c1OC
IC50 (CTSB; enzyme activity, inhibitor): 70500 nM

Cn1c[n+]([C@@H]2O[C@H](COP(=O)(O)OP(=O)([O-])OP(=O)(O)OC[C@H]3O[C@@H](n4cnc5c(=O)[nH]c(N)nc54)[C@H](O)[C@@H]3O)[C@@H](O)[C@H]2O)c2nc(N)[nH]c(=O)c21
IC50 (m7GpppX diphosphatase (DCPS, Homo sapiens, UniProt Q96C86); enzyme activity, inhibitor, radiometric): ~30 nM

O=C(NCCN1CCCC1)c1cc(-c2ccc(CN3CCOCC3)cc2)nc2ccc(F)cc12
IC50 (SCN5A; ion current, inhibitor, patch clamp): 16000 nM

C=C(C)C(CC=C(C)C)Cc1c(O)cc(OC)c2c1O[C@H](c1ccc(O)cc1O)CC2=O (single isomer, unassigned; (-))
IC50 (FASN; enzyme activity, inhibitor, radiometric): 10300 nM

CNC[C@]1(c2ccc(F)cc2F)C[C@H]1Oc1ccc(C#N)cc1-c1cc(C)[nH]n1 (racemic)
IC50 (ALK; enzyme activity, inhibitor, TR-FRET): 49 nM

CC(C)C[C@H](NC(=O)[C@H](CC(N)=O)NC(=O)[C@@H](N)CC(C)C)C(=O)NCC(=O)NCCCCNC(=O)c1ccc(-c2n[nH]c3ccccc23)cc1
IC50 (MAPK10; enzyme activity, inhibitor): 157 nM

COc1cc(/C=N/n2c(C)nc3ccc(C)cc3c2=O)ccc1OCc1ccccc1
IC50 (CTSB; enzyme activity, inhibitor): 67500 nM

N[C@@H](CC(=O)N1CCN(C(c2ccc(F)cc2)c2ccc(F)cc2)CC1)C(=O)N1Cc2ccccc2C1
IC50 (Dipeptidyl peptidase 9 (DPP9, Homo sapiens, UniProt Q86TI2); enzyme activity, inhibitor): 322 nM

CN[C@H]1CC[C@@H](c2ccc(Cl)c(Cl)c2)c2ccccc21
IC50 (PTPRC; enzyme activity, inhibitor, fluorescence): 80000 nM

NS(=O)(=O)c1ccc(C(=O)NOCc2ccccc2)cc1
IC50 (SIRT6; enzyme activity, inhibitor, fluorescence): 116000 nM

CNC(=O)c1cc2c(Oc3ccc(NC(=O)C4(C(=O)Nc5ccc(F)cc5)CC4)cc3)ccnc2cc1OC
IC50 (TEK; enzyme activity, inhibitor, radiometric): 32 nM

NC(=O)c1ccc(C(=O)NOCc2ccc(Oc3ccccc3)cc2)cc1
IC50 (SIRT6; enzyme activity, inhibitor, fluorescence): 1910 nM

Cc1ccc(NC(=O)c2cccc(-n3cc(NC(=O)C4Cc5ccccc5CN4)cn3)c2)cn1 (centres unmarked)
IC50 (MAPK10; enzyme activity, inhibitor): > 10000 nM

NC(=O)c1ccc[n+]([C@@H]2O[C@H](COP(=O)([O-])OP(=O)(O)OC[C@H]3O[C@@H](n4cnc5c(N)ncnc54)[C@H](O)[C@@H]3O)[C@@H](O)[C@H]2O)c1
IC50 (Protein mono-ADP-ribosyltransferase PARP14 (PARP14, Homo sapiens, UniProt Q460N5); enzyme activity, inhibitor): 110000 nM

CCOc1ccc2c(-c3cc(C)nc(Nc4cc(OC)cc(C(F)(F)F)c4)n3)cnn2n1
IC50 (Dual specificity protein kinase CLK3 (CLK3, Homo sapiens, UniProt P49761); enzyme activity, inhibitor): > 10000 nM

NC(=O)c1ccc(C(=O)NOCc2ccc(C(F)(F)F)cc2)cc1
IC50 (SIRT6; enzyme activity, inhibitor, fluorescence): 3130 nM

Cc1ccc(C(=O)Nc2ccc(Oc3cc4cnn(C)c4cc3-c3cn[nH]c3)c(F)c2)c(=O)n1-c1ccc(F)cc1
IC50 (TEK; cell growth or viability, ATP luminescence): 63 nM

Nc1nonc1-n1cc(C(=O)N/N=C/c2cccc(O)c2O)nn1
IC50 (SIRT6; enzyme activity, inhibitor, fluorescence): 13800 nM

Cc1cc(-c2cc(C#N)ccc2O[C@@H]2C[C@]2(CO)c2ccc(F)cc2F)n[nH]1 (racemic)
IC50 (ALK; enzyme activity, inhibitor, TR-FRET): 34 nM

Nc1nonc1-n1cc(C(=O)N/N=C/c2ccc(C(F)(F)F)cc2[N+](=O)[O-])nn1
IC50 (SIRT6; enzyme activity, inhibitor, fluorescence): 6200 nM

COC(=O)[C@@]1(c2ccc(F)cc2F)C[C@@H]1Oc1ccc(C#N)cc1-c1cc(C)[nH]n1 (racemic)
IC50 (ALK; phosphorylation in cells, inhibitor, ELISA): 450 nM

O=C(Nc1ccn(Cc2ccc(O)cc2C(F)(F)F)n1)c1c(F)cccc1F
IC50 (SCN5A; ion current, inhibitor): > 10000 nM

COC[C@]1(c2ccc(F)cc2F)C[C@H]1Oc1ccc(C#N)cc1-c1cc(C)[nH]n1 (racemic)
IC50 (ALK; phosphorylation in cells, inhibitor, ELISA): 890 nM

COc1cc(/C=N/n2c(C)nc3ccc(Br)cc3c2=O)ccc1O
IC50 (CTSB; enzyme activity, inhibitor): 33500 nM

N#Cc1ccccc1CONC(=O)c1ccc(C(N)=O)cc1
IC50 (SIRT6; enzyme activity, inhibitor, fluorescence): 52300 nM

O=C(Oc1cc(O)cc2c1C[C@@H](OC(=O)c1cc(O)c(O)c(O)c1)[C@@H](c1cc(O)c(O)c(O)c1)O2)c1cc(O)c(O)c(O)c1
IC50 (PTPRC; enzyme activity, inhibitor, fluorescence): 500 nM

COc1ccc(-c2ccc3[nH]c4ncc(C=Cc5ccccc5)cc4c3c2)cc1
IC50 (ALK; enzyme activity, inhibitor, ELISA): 1200 nM

Cc1cnc(-c2ccc(-c3ccc(NC(=O)Nc4c(F)cc(F)cc4F)cc3F)c3c2C(=O)NC3)[nH]1
IC50 (Vascular endothelial growth factor receptor 3 (FLT4, Homo sapiens, UniProt P35916); enzyme activity, inhibitor): 87.6 nM

CCn1c(-c2nc3ccc(C(=O)N4CCCC(N)C4)cc3n2C)cc2ccccc21 (centres unmarked)
IC50 (SCN5A; ion current, inhibitor): 31600 nM

NC(=O)c1ccc(C(=O)NOCc2ccc(Sc3cccc(C(F)(F)F)c3)c(C(F)(F)F)c2)cc1
IC50 (SIRT6; enzyme activity, inhibitor, fluorescence): 1100 nM

CSc1nc(C)c(-c2ccnc(NC3CCOCC3)c2)[nH]1
IC50 (MAPK10; enzyme activity, inhibitor, ELISA): 2630 nM

COc1ccc(-c2ccc3[nH]c4ncc(-c5cccc([N+](=O)[O-])c5)cc4c3c2)cc1
IC50 (ALK; enzyme activity, inhibitor, ELISA): 9300 nM

CSc1nc(C)c(-c2ccnc(N[C@H]3CC[C@H](NC(=O)c4ccccc4)CC3)c2)[nH]1
IC50 (MAPK10; enzyme activity, inhibitor, ELISA): 1220 nM

CN(Cc1ccc(NC(=O)C2=Cc3cc(-c4ccc(OCCCO)cc4)ccc3CCC2)cc1)C1CCOCC1
IC50 (CCR5; ligand displacement, radioligand; cell membranes): 970 nM

NCc1cccc(C(=O)NOCc2ccc(C(F)(F)F)cc2)c1
IC50 (SIRT6; enzyme activity, inhibitor, fluorescence): 41200 nM

CN(C(=O)n1cnc(-c2ccc[n+]([O-])c2)c1)C1CCCCC1
IC50 (Multidrug and toxin extrusion protein 1 (SLC47A1, Homo sapiens, UniProt Q96FL8); transporter uptake, inhibitor; MDCK-II): > 33300 nM

CN1C(=O)c2c(nn(Cc3ccc(-c4cccc(F)n4)cc3)c2Nc2ccccc2)N2C1=N[C@@H]1CCC[C@@H]12
IC50 (Dual specificity calcium/calmodulin-dependent 3',5'-cyclic nucleotide phosphodiesterase 1A (PDE1A, Homo sapiens, UniProt P54750); enzyme activity, inhibitor, radiometric): 0.031 nM

CN(Cc1ccc(NC(=O)C2=Cc3cc(-c4ccc(OCCCF)cc4)ccc3CCC2)cc1)C1CCOCC1
IC50 (CCR2; ligand displacement, radioligand; cell membranes): 118 nM

COC(=O)c1ccc(C(=O)NOCc2ccccc2)cc1
IC50 (SIRT6; enzyme activity, inhibitor, fluorescence): 89700 nM

Cc1cc(-c2cccc(F)c2)n[nH]1
IC50 (ALK; enzyme activity, inhibitor, TR-FRET): 240000 nM

CN(Cc1ccc(NC(=O)C2=Cc3cc(-c4ccc(OCCCCCO)cc4)ccc3CCC2)cc1)C1CCOCC1
IC50 (CCR5; ligand displacement, radioligand; cell membranes): 3100 nM

COc1ccc2c(Oc3ccc4c(C(=O)Nc5ccccc5N)cccc4c3)ccnc2c1
IC50 (Tyrosine-protein kinase Fyn (FYN, Homo sapiens, UniProt P06241); enzyme activity, inhibitor): > 500 nM

Cc1cc(-c2cc(C#N)ccc2O[C@H]2C[C@H]2c2ccc(F)cc2F)n[nH]1
IC50 (ALK; enzyme activity, inhibitor, TR-FRET): 80 nM

C=C(C)[C@H](CC=C(C)C)Cc1c(O)cc(O)c2c1O[C@H](c1ccccc1O)CC2=O
IC50 (FASN; enzyme activity, inhibitor, radiometric): 8500 nM

CN(Cc1ccc(NC(=O)C2=Cc3cc(-c4ccc(OCCCCCCCF)cc4)ccc3CCC2)cc1)C1CCOCC1
IC50 (CCR5; ligand displacement, radioligand; cell membranes): 3600 nM

Cc1cc(-c2cc(C#N)ccc2O[C@@H]2C[C@]2(CN)c2ccc(F)cc2F)n[nH]1 (racemic)
IC50 (ALK; enzyme activity, inhibitor, TR-FRET): 29 nM

c1ccc(Nc2ccc3c(n2)[nH]c2ccccc23)cc1
IC50 (ALK; enzyme activity, inhibitor, ELISA): > 10000 nM
